{"source": "ChEMBL document CHEMBL5550111", "about": "“Design, synthesis and biological evaluation of aryloxy thiophosphoramidate triesters of anticancer nucleoside analogues” (Bioorg Med Chem, 2024)", "key": {"HepG2 [1]": {"test_system": "HepG2", "assay": "Cytotoxicity against human HepG2 cells assessed as inhibition of cell viability incubated for 72 hrs by MTS assay", "type": "functional, cell-based", "details": "HepG2, 72 h", "method_in_brief": "(§1)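 Cells seeded at 0.5 to 100 × 10^3 per well the day before treatment, then exposed for 72 h to 9 serial concentrations (3.16-fold dilutions, top 198 μM), in duplicate. MTS added for a final 4 h at 37 °C and absorbance read. IC50 is the concentration giving 50% loss of viability. MI% is the maximum inhibition over the tested range.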"}, "HT-29 [2]": {"test_system": "HT-29", "assay": "Cytotoxicity against human HT-29 cells assessed as maximum inhibition of cell viability upto 198 uM incubated for 72 hrs by MTS assay relative to control", "type": "functional", "details": "up to 198 µM", "method_in_brief": "(§2)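 Cells seeded at 0.5 to 100 × 10^3 per well the day before drug addition, then exposed to compound for 72 h. MTS added afterwards, with a further 4 h at 37 °C, and absorbance read. Tested in duplicate at 9 serial 3.16-fold dilutions, top concentration 198 μM. MI% is the maximum inhibition of viability across the tested range.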"}, "SK-MES-1 [3]": {"test_system": "SK-MES-1", "assay": "Cytotoxicity against human SK-MES-1 cells assessed as inhibition of cell viability incubated for 72 hrs by MTS assay", "type": "functional, cell-based", "details": "SK-MES-1, 72 h", "method_in_brief": "as §1"}, "RPMI-8226 [4]": {"test_system": "RPMI-8226", "assay": "Cytotoxicity against human RPMI-8226 cells assessed as maximum inhibition of cell viability upto 198 uM incubated for 72 hrs by MTS assay relative to control", "type": "functional", "details": "up to 198 µM", "method_in_brief": "as §2"}, "OVCAR-3 [5]": {"test_system": "OVCAR-3", "assay": "Cytotoxicity against human OVCAR-3 cells assessed as maximum inhibition of cell viability upto 198 uM incubated for 72 hrs by MTS assay relative to control", "type": "functional", "details": "up to 198 µM", "method_in_brief": "as §2"}, "RPMI-8226 [6]": {"test_system": "RPMI-8226", "assay": "Cytotoxicity against human RPMI-8226 cells assessed as inhibition of cell viability incubated for 72 hrs by MTS assay", "type": "functional, cell-based", "details": "RPMI-8226, 72 h", "method_in_brief": "as §1"}, "HT-29 [7]": {"test_system": "HT-29", "assay": "Cytotoxicity against human HT-29 cells assessed as inhibition of cell viability incubated for 72 hrs by MTS assay", "type": "functional, cell-based", "details": "HT-29, 72 h", "method_in_brief": "as §1"}, "HepG2 [8]": {"test_system": "HepG2", "assay": "Cytotoxicity against human HepG2 cells assessed as maximum inhibition of cell viability upto 198 uM incubated for 72 hrs by MTS assay relative to control", "type": "functional", "details": "up to 198 µM", "method_in_brief": "as §2"}, "MIA PaCa-2 [9]": {"test_system": "MIA PaCa-2", "assay": "Cytotoxicity against human MIA PaCa-2 cells assessed as inhibition of cell viability incubated for 72 hrs by MTS assay", "type": "functional, cell-based", "details": "MIA PaCa-2, 72 h", "method_in_brief": "as §1"}, "RT112/84 [10]": {"test_system": "RT112/84", "assay": "Cytotoxicity against human RT112/84 cells assessed as maximum inhibition of cell viability upto 198 uM incubated for 72 hrs by MTS assay relative to control", "type": "functional", "details": "up to 198 µM", "method_in_brief": "as §2"}, "COLO 205 [11]": {"test_system": "COLO 205", "assay": "Cytotoxicity against human COLO 205 cells assessed as inhibition of cell viability incubated for 72 hrs by MTS assay", "type": "functional, cell-based", "details": "COLO 205, 72 h", "method_in_brief": "as §1"}, "OVCAR-3 [12]": {"test_system": "OVCAR-3", "assay": "Cytotoxicity against human OVCAR-3 cells assessed as inhibition of cell viability incubated for 72 hrs by MTS assay", "type": "functional, cell-based", "details": "OVCAR-3, 72 h", "method_in_brief": "as §1"}, "SK-MES-1 [13]": {"test_system": "SK-MES-1", "assay": "Cytotoxicity against human SK-MES-1 cells assessed as maximum inhibition of cell viability upto 198 uM incubated for 72 hrs by MTS assay relative to control", "type": "functional", "details": "up to 198 µM", "method_in_brief": "as §2"}, "RT112/84 [14]": {"test_system": "RT112/84", "assay": "Cytotoxicity against human RT112/84 cells assessed as inhibition of cell viability incubated for 72 hrs by MTS assay", "type": "functional, cell-based", "details": "RT112/84, 72 h", "method_in_brief": "as §1"}, "MIA PaCa-2 [15]": {"test_system": "MIA PaCa-2", "assay": "Cytotoxicity against human MIA PaCa-2 cells assessed as maximum inhibition of cell viability upto 198 uM incubated for 72 hrs by MTS assay relative to control", "type": "functional", "details": "up to 198 µM", "method_in_brief": "as §2"}, "NCI-H1975": {"test_system": "NCI-H1975", "assay": "Cytotoxicity against human NCI-H1975 cells assessed as maximum inhibition of cell viability upto 198 uM incubated for 72 hrs by MTS assay relative to control", "type": "functional", "details": "up to 198 µM", "method_in_brief": "as §2"}, "COLO 205 [16]": {"test_system": "COLO 205", "assay": "Cytotoxicity against human COLO 205 cells assessed as maximum inhibition of cell viability upto 198 uM incubated for 72 hrs by MTS assay relative to control", "type": "functional", "details": "up to 198 µM", "method_in_brief": "as §2"}}, "data": [{"smiles": "Nc1nc(=O)n([C@H]2C[C@H](O)[C@@H](CO)O2)cc1F", "values": [{"measurement": "IC50", "setting": "HepG2 [1]", "result": 53900, "unit": "nM"}, {"measurement": "Imax", "setting": "HT-29 [2]", "result": 83, "unit": "%"}, {"measurement": "IC50", "setting": "SK-MES-1 [3]", "result": 90, "unit": "nM"}, {"measurement": "Imax", "setting": "RPMI-8226 [4]", "result": 100, "unit": "%"}, {"measurement": "Imax", "setting": "OVCAR-3 [5]", "result": 58, "unit": "%"}, {"measurement": "IC50", "setting": "RPMI-8226 [6]", "result": 11800, "unit": "nM"}, {"measurement": "IC50", "setting": "HT-29 [7]", "result": 130, "unit": "nM"}, {"measurement": "Imax", "setting": "HepG2 [8]", "result": 67, "unit": "%"}, {"measurement": "IC50", "setting": "MIA PaCa-2 [9]", "result": 300, "unit": "nM"}, {"measurement": "Imax", "setting": "RT112/84 [10]", "result": 67, "unit": "%"}, {"measurement": "IC50", "setting": "COLO 205 [11]", "result": 20, "unit": "nM"}, {"measurement": "IC50", "setting": "OVCAR-3 [12]", "result": 740, "unit": "nM"}, {"measurement": "Imax", "setting": "SK-MES-1 [13]", "result": 67, "unit": "%"}, {"measurement": "IC50", "setting": "RT112/84 [14]", "result": 90, "unit": "nM"}, {"measurement": "Imax", "setting": "MIA PaCa-2 [15]", "result": 85, "unit": "%"}, {"measurement": "Imax", "setting": "NCI-H1975", "result": 91, "unit": "%"}, {"measurement": "Imax", "setting": "COLO 205 [16]", "result": 88, "unit": "%"}]}]}
